Test results: paper PMC3954597 (Biochemistry, 2014)
“And” between values parts separate entries of the source, which are not always exact repeats. Identical values can stand only once.

Assays:
[1] = molecular target: T1, R24M PTP1B (Homo sapiens, UniProt P18031, R24M); test: PTP assay, R24M PTP1B; type: biochemical
T1 sequence (P18031 1-321 R24M): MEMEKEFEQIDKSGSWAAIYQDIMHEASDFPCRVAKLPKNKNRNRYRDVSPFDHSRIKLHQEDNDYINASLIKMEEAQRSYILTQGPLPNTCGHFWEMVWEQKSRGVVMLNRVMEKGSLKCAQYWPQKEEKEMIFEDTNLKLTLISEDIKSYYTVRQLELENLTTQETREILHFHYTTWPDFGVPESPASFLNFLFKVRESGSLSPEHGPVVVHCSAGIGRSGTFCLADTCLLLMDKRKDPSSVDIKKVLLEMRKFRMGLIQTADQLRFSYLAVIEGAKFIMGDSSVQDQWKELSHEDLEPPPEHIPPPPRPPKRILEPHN
In short: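 E. coli-expressed catalytic domains were used: wild-type, R24M or R47E PTP1B (aa 1–321), and SHP-1 (aa 205–595). Reactions started with PTP (0.5–20000 nM final) and dephosphorylation was monitored continuously at 282 nm. kcat, KM and kcat/KM came from initial-rate fits (Michaelis–Menten, or V = kcat[E][S]/KM when KM >> [S]) or from fits of progress curves.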

[2] = molecular target: SHP-1 (Homo sapiens, UniProt P29350); conditions: catalytic domain; cited from earlier work
[3] = molecular target: T2, PTP-PEST (Homo sapiens, UniProt Q05209); test: PTP assay with pY peptide substrates, PTP-PEST; type: biochemical; conditions: for Km / kcat / kcat/KM x10^6: catalytic domain, 100 mM HEPES pH 7.4, monitored at 282 nm
T2 sequence (Q05209 5-300): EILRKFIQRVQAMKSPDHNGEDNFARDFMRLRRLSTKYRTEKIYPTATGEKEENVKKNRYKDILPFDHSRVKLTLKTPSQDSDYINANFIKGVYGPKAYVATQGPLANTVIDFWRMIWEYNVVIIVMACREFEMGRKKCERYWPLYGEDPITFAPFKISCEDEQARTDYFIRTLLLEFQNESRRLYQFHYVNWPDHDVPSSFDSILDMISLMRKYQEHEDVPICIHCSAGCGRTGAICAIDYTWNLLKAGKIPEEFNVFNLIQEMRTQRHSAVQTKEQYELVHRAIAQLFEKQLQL

[4] = molecular target: T3, TCPTP (Homo sapiens, UniProt P17706); test: PTP assay, TCPTP; type: biochemical
T3 sequence (P17706 1-314): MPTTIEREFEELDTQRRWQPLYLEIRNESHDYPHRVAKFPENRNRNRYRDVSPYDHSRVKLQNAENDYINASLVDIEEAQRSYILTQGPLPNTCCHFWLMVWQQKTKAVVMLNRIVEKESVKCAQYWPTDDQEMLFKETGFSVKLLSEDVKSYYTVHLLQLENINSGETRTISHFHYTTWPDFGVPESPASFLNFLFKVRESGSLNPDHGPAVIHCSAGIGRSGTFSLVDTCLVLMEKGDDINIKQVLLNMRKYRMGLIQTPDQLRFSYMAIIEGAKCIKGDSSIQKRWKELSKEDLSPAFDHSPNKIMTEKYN

[5] = molecular target: PTPRA (Homo sapiens, UniProt P18433); test: PTP assay, PTPRA; type: biochemical
In short: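 His-tagged PTPRA catalytic domain (aa 224–802), expressed in E. coli. Dephosphorylation was followed continuously at 282 nm (Δε = 1102 M−1 cm−1). Initial rates were fitted to Michaelis-Menten or V = kcat[E][S]/KM, or full progress curves were fitted to depletion.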

[6] = molecular target: T4, PTPD2 (Homo sapiens, UniProt Q15678); test: PTP assay, PTPD2; type: biochemical; conditions: for Km / kcat / kcat/KM x10^6: catalytic domain, 100 mM HEPES pH 7.4, monitored at 282 nm
T4 sequence (Q15678 876-1187): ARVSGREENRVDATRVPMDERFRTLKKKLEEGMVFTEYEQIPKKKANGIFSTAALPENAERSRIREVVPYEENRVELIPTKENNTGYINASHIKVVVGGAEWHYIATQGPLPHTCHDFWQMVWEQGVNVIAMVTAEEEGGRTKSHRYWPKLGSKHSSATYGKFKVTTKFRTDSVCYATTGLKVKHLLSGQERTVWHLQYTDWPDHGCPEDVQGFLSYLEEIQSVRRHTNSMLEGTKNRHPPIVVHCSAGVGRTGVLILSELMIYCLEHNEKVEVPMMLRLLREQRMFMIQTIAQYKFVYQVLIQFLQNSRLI
In short: (§1)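 His-tagged catalytic domains were made in E. coli: PTPD2 aa 876–1187 and PTPRC aa 620–1236 with N-terminal tags, PTPD1 aa 875–1174 and SHP-2 aa 199–593 with C-terminal tags. Enzyme was added at 0.5–20000 nM final. A282 (Δε 1102 M−1 cm−1) was followed. Constants came from Michaelis–Menten fits of initial rates (<60 s), or from fits of progress curves run to substrate depletion.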

[7] = molecular target: T5, PTPD1 (Homo sapiens, UniProt Q16825); test: PTP assay, PTPD1; type: biochemical
T5 sequence (Q16825 875-1174): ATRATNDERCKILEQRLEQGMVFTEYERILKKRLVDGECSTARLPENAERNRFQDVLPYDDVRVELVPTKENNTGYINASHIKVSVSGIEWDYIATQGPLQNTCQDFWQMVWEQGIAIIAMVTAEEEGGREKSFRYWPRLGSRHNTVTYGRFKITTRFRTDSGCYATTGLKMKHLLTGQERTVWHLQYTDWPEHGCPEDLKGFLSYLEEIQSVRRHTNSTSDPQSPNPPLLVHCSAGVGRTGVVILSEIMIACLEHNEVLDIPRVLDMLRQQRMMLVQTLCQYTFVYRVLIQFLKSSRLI
In short: as §1

[8] = molecular target: T6, PTPH1 (Homo sapiens, UniProt P26045); test: PTP assay, PTPH1; type: biochemical; conditions: for Km / kcat / kcat/KM x10^6: catalytic domain, 100 mM HEPES pH 7.4, monitored at 282 nm
T6 sequence (P26045 628-909): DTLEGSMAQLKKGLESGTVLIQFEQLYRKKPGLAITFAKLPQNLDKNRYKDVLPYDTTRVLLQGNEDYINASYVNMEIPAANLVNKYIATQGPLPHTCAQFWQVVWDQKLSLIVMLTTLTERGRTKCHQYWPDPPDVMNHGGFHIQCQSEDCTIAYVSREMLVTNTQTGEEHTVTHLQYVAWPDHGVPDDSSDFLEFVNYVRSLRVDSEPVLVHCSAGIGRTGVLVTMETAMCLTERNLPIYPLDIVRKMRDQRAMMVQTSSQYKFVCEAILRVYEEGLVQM

[9] = catalytic domain, 100 mM HEPES pH 7.4, monitored at 282 nm
[10] = kcat/KM of neutral peptide over basic Ac-YRKRFpYRYKF-NH2
[11] = kcat/KM of acidic peptide over basic Ac-YRKRFpYRYKF-NH2
[12] = kcat/KM of acidic peptide over neutral Ac-SASASpYSASA-NH2

Chain of SHP-1 (P29350 205-595): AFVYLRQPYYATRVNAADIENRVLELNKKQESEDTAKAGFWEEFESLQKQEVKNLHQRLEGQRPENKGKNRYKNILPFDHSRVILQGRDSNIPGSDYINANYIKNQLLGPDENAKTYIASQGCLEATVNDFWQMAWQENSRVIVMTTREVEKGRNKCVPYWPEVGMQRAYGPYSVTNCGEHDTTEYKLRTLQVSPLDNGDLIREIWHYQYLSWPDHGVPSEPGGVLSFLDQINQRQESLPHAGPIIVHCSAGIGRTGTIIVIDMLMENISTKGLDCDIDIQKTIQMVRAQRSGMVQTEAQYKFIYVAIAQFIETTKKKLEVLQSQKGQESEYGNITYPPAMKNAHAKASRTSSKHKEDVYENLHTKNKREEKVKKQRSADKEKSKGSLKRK

Row | Substance | Km [3] [µM] | kcat [3] [s⁻¹] | kcat/KM x10^6 [3] | kcat/KM x10^6 [4, 9] | kcat/KM x10^6 [5, 9] | Km [6] [µM] | kcat [6] [s⁻¹] | kcat/KM x10^6 [6] | kcat/KM x10^6 [7, 9] | Km [8] [µM] | kcat [8] [s⁻¹] | kcat/KM x10^6 [8] | also measured
1 | Ac-SASASpYSASA-NH2 | 800 ± 10 | 160 ± 2 | 0.20 x10^6 M^−1 s^−1 | 1.7 x10^6 M^−1 s^−1 | 0.023 x10^6 M^−1 s^−1 | 9.4 ± 0.4 | 0.12 ± 0.006 | 0.013 x10^6 M^−1 s^−1 | 0.0000038 x10^6 M^−1 s^−1 | 5.8 ± 0.7 | 2.5 ± 0.2 | 0.44 x10^6 M^−1 s^−1 | Km ([1]; R24M PTP1B aa 1–321, pH 7.4): 14 ± 0.6 µM; kcat ([1]; R24M PTP1B aa 1–321, pH 7.4): 42 ± 2 s⁻¹; kcat/KM x 10^7 ([1]; R24M PTP1B aa 1–321, pH 7.4): 0.30 x 10^7 M^−1 s^−1; WT/R24M ([1]; ratio of kcat/KM, WT over R24M PTP1B (fold reduction by the mutation)): 0.77; Km [2]: 1990 µM and 2000 µM; kcat [2]: 26 ± 4 s^−1 and 26 ± 4 ^c s^−1; kcat/KM x10^6 [2]: 0.013 x10^6 M^−1 s^−1; Km [4, 9]: 10 ± 1 µM; kcat [4, 9]: 17 ± 2 s⁻¹; Neutral/Basic ratio of kcat/KM values [4, 10]: 53; Neutral/Basic ratio of kcat/KM values [5, 10]: 0.5; Neutral/Basic ratio of kcat/KM values [6, 10]: 160; Neutral/Basic ratio of kcat/KM values [7, 10]: 0.7
2 | Ac-YRKRFpYRYKF-NH2 | – | – | 0.0015 x10^6 M^−1 s^−1 | 0.032 x10^6 M^−1 s^−1 | 0.045 x10^6 M^−1 s^−1 | – | – | 0.000082 x10^6 M^−1 s^−1 | 0.0000057 x10^6 M^−1 s^−1 | – | – | 0.0033 x10^6 M^−1 s^−1 | –
3 | Ac-YDEDFpYDYEF-NH2 | 2.2 ± 0.5 | 470 ± 10 | 220 x10^6 M^−1 s^−1 | – | 0.075 x10^6 M^−1 s^−1 | 0.7 ± 0.09 | 0.073 ± 0.003 | 0.11 x10^6 M^−1 s^−1 | 0.0012 x10^6 M^−1 s^−1 | 0.28 ± 0.02 | 2.4 ± 0.06 | 8.8 x10^6 M^−1 s^−1 | Acidic/Basic ratio of kcat/KM values [3, 11]: 150000; Acidic/Neutral ratio of kcat/KM values [3, 12]: 1100; Km [5, 9]: 260 ± 30 µM; kcat [5, 9]: 19 ± 0.6 s⁻¹; Acidic/Basic ratio of kcat/KM values [5, 11]: 2; Acidic/Neutral ratio of kcat/KM values [5, 12]: 3; Acidic/Basic ratio of kcat/KM values [6, 11]: 1300; Acidic/Neutral ratio of kcat/KM values [6, 12]: 8; Km [7, 9]: 26 ± 5 µM; kcat [7, 9]: 0.032 ± 0.005 s⁻¹; Acidic/Basic ratio of kcat/KM values [7, 11]: 220; Acidic/Neutral ratio of kcat/KM values [7, 12]: 330; Acidic/Basic ratio of kcat/KM values [8, 11]: 2600; Acidic/Neutral ratio of kcat/KM values [8, 12]: 20
